ChEMBL document CHEMBL3994636, “New tools in nucleoside toolbox of tick-borne encephalitis virus reproduction inhibitors” (Bioorg Med Chem Lett, 2017)
Activity calls are given as the source filed them. The calls are words filed in the database; no cut-off is given here.

Tests used:
[1] = Cytotoxicity against PEK cells after 7 days; assay type: cell-based, Sus scrofa; conditions: pig
[2] = tested on: Tick-borne encephalitis virus; experiment: Antiviral activity against […] Absettarov infected in PEK cells assessed as inhibition of viral reproduction preincubated with virus for 1 hr followed by addition to PEK cells measured after 1 hr by gentian violet staining based plaque reduction assay; assay type: functional, cell-based
[3] = Cytotoxicity against PEK cells after 24 hrs; assay type: cell-based, Sus scrofa; conditions: pig
Method in brief: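 PEK (porcine embryo kidney) cells were exposed to compound at 50 μM for 24 h and examined for cytotoxicity.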

[4] = tested on: Tick-borne encephalitis virus; experiment: Antiviral activity against […] Absettarov infected in PEK cells assessed as inhibition of viral reproduction at 50 uM preincubated with virus for 1 hr followed by addition to PEK cells measured after 1 hr by gentian violet staining based plaque reduction assay relative to control; assay type: functional

SMILES	CC50 at 168 h [1] [µM]	EC50 [2] [µM]	CC50 at 24 h [3] [µM]	inhibition at 50 µM [4] [%]	inhibition [4]
CC(C)(C)[Si](C)(C)OC[C@H]1O[C@@H](n2cnc3c(NCc4ccccc4)ncnc32)[C@H](O)[C@@H]1O	> 50	20	> 50	50	
OC[C@H]1O[C@@H](n2cnc3c(NCc4ccco4)ncnc32)[C@H](O)[C@@H]1O [KINETIN RIBOSIDE]		> 50			inactive
O=C(Nc1nc2c(ncn2[C@@H]2O[C@H](CO)[C@@H](O)[C@H]2O)c(=O)[nH]1)c1ccccc1		> 50			inactive
C[C@@]1(O)[C@@H](CO)O[C@@H](n2cnc3c(=O)[nH]c(N)nc32)[C@@H]1O		> 50			inactive
OC/C=C\CNc1ncnc2c1ncn2[C@@H]1O[C@H](CO)[C@@H](O)[C@H]1O		> 50			inactive
CC(C)=CCC/C(C)=C/CNc1ncnc2c1ncn2[C@@H]1O[C@H](CO)[C@@H](O)[C@H]1O		> 50			inactive
CC(C)=CCC/C(C)=C\CNc1ncnc2c1ncn2[C@@H]1O[C@H](CO)[C@@H](O)[C@H]1O		> 50			inactive
C[C@@]1(O)[C@@H](CO)O[C@@H](n2ccc(N)nc2=O)[C@@H]1O		> 50			inactive
O[C@@H]1[C@H](O)[C@@H](COC(c2ccccc2)(c2ccccc2)c2ccccc2)O[C@H]1n1cnc2c(NCc3ccccc3)ncnc21	9	2	> 50	50	
c1ccc(CNc2ncnc3nc[nH]c23)cc1 [6-BENZYLAMINOPURINE]	> 50		> 50		
c1ccc(CNc2ncnc3[nH]cnc23)cc1 [6-BENZYLAMINOPURINE]		> 50			inactive
O=C(Nc1ccn(C2O[C@H](CO)[C@@H](O)[C@H]2O)c(=O)n1)c1ccccc1 (stereo partly specified)		> 50			inactive
OC[C@H]1O[C@@H](n2cnc3c(NCc4c5ccccc5cc5ccccc45)ncnc32)[C@H](O)[C@@H]1O	> 50	15	> 50	50	
OC[C@H]1O[C@@H](n2cnc3c(NC/C=C/c4ccccc4)ncnc32)[C@H](O)[C@@H]1O		> 50			inactive
OC[C@H]1O[C@@H](n2cnc3c(NC4CCCCC4)ncnc32)[C@H](O)[C@@H]1O		> 50			inactive
C[n+]1cn([C@@H]2O[C@H](CO)[C@@H](O)[C@H]2O)c2nc(N)nc([O-])c21		> 50			inactive

SMILES	CC50 at 168 h [1] [µM]	EC50 [2] [µM]	CC50 at 24 h [3] [µM]	inhibition at 50 µM [4] [%]	inhibition [4]
CC(C)=CCNc1ncnc2c1ncn2[C@@H]1O[C@H](CO)[C@@H](O)[C@H]1O [RIBOPRINE]		> 50			inactive
Cc1cn([C@@H]2O[C@H](CO)[C@@](C)(O)[C@H]2O)c(=O)[nH]c1=O		> 50			inactive
C=CCC#CCNc1ncnc2c1ncn2[C@@H]1O[C@H](CO)[C@@H](O)[C@H]1O		> 50			inactive
OC[C@H]1O[C@@H](n2cnc3c(NCc4ccccc4)ncnc32)[C@H](O)[C@@H]1O [N6-BENZYLADENOSINE]	> 50	> 50	> 50		inactive
CC(C)[Si](OC[C@H]1O[C@@H](n2cnc3c(NCc4ccccc4)ncnc32)[C@H](O)[C@@H]1O)(C(C)C)C(C)C	> 50	5	> 50	50	
Cn1cnc2c(ncn2[C@@H]2O[C@H](CO)[C@@H](O)[C@H]2O)c1=N		> 50			inactive
OC[C@H]1O[C@@H](n2cnc3c(NC(c4ccccc4)(c4ccccc4)c4ccccc4)ncnc32)[C@H](O)[C@@H]1O		> 50			inactive
C[C@@]1(O)[C@@H](CO)O[C@@H](n2ccc(=O)[nH]c2=O)[C@@H]1O		> 50			inactive
OC[C@H]1O[C@@H](n2cnc3c(NCc4ccc5ccc6cccc7ccc4c5c67)ncnc32)[C@H](O)[C@@H]1O	9	6	> 50	50	
CC(C)C(=O)Nc1nc2c(ncn2[C@@H]2O[C@H](CO)[C@@H](O)[C@H]2O)c(=O)[nH]1		> 50			inactive
C=C(C)[C@@H]1CC=C(CNc2ncnc3c2ncn3[C@@H]2O[C@H](CO)[C@@H](O)[C@H]2O)CC1		> 50			inactive
OC[C@H]1O[C@@H](n2cnc3c(NCC#Cc4ccccc4)ncnc32)[C@H](O)[C@@H]1O		> 48			inactive
CC1(C)[C@H]2CC=C(CNc3ncnc4c3ncn4[C@@H]3O[C@H](CO)[C@@H](O)[C@H]3O)[C@@H]1C2		> 50			inactive
OC[C@H]1O[C@@H](n2cnc3c(NCc4ccc5ccccc5c4)ncnc32)[C@H](O)[C@@H]1O		> 50			inactive
CNc1ncnc2c1ncn2[C@@H]1O[C@H](CO)[C@@H](O)[C@H]1O		> 50			inactive
C#CCNc1ncnc2c1ncn2[C@@H]1O[C@H](CO)[C@@H](O)[C@H]1O		> 50			inactive
